{"data": "Assay results pooled from the literature", "target": "Macrophage-stimulating protein receptor (MST1R, Homo sapiens, UniProt Q04912)", "note": "Protocols differ between the studies behind these lines."}
{"Structure (SMILES)": "CC(C)(C)c1nc(-c2cccc(NS(=O)(=O)c3c(F)cccc3F)c2F)c(-c2ccnc(N)n2)s1", "assay": "enzyme activity, inhibitor, radiometric", "conditions": "1 µM", "endpoint": "remaining activity", "result": "104%"}
{"Structure (SMILES)": "CCN(CC)c1ccc(C2=NNC(=O)CC2C)cc1[N+](=O)[O-] (stereo not shown)", "assay": "enzyme activity, inhibitor", "conditions": "10 µM", "endpoint": "remaining activity", "result": "106%"}
{"Structure (SMILES)": "O=C(NS(=O)(=O)c1ccc(NCC2CCOCC2)c([N+](=O)[O-])c1)c1ccc(N2CCN(Cc3ccc(C(F)(F)F)cc3-c3ccc(Cl)cc3)CC2)cc1Oc1cnc2[nH]ccc2c1", "assay": "cell-free assay, competition with immobilised ligand", "conditions": "1 µM", "endpoint": "remaining binding", "result": "96%"}
{"Structure (SMILES)": "N#CCCc1ccc2c(c1)-c1[nH]c3ccc([N+](=O)[O-])cc3c1CC(=O)N2", "assay": "cell-free assay", "conditions": "0.5 µM", "endpoint": "remaining signal", "result": "107%"}
{"Structure (SMILES)": "COc1cccc2c(NCc3ccccc3)nc(-n3c(N)nc4ccccc43)nc12", "assay": "target engagement in cells, inhibitor, chemoproteomics", "conditions": "20 mM", "endpoint": "inhibition", "result": "-13.2%"}
{"Structure (SMILES)": "Cc1ccc(C(=O)Nc2ccc(CN3CCN(C)CC3)c(C(F)(F)F)c2)cc1C#Cc1cnc2cccnn12", "assay": "cell-free assay", "conditions": "23.5 nM", "endpoint": "remaining signal", "result": "100%"}
{"Structure (SMILES)": "CC1=C(C#N)[C@@H](c2ccc3[nH]nc(C)c3c2)C(C#N)=C(c2ccc(Cl)cc2)N1", "assay": "cell-free assay, competition with immobilised ligand", "conditions": "1 µM", "endpoint": "remaining binding", "result": "70.2%"}
{"Structure (SMILES)": "CCN(CC)CCNC(=O)c1c(C)[nH]c(/C=C2\\C(=O)Nc3ccc(F)cc32)c1C", "assay": "cell-free assay", "conditions": "0.3 µM", "endpoint": "inhibition", "result": "-3%"}
{"Structure (SMILES)": "Cc1cnc(NC2CCOCC2)nc1-n1cnc(C(=O)NC(CN)c2cc(F)cc(Cl)c2)c1 (stereo not shown)", "assay": "enzyme activity, inhibitor, radiometric", "conditions": "1 µM", "endpoint": "remaining activity", "result": "107%"}
{"Structure (SMILES)": "O=c1nc(-c2ccccn2)sc2ccccc12", "assay": "cell-free assay, competition with immobilised ligand", "conditions": "1 µM", "endpoint": "remaining binding", "result": "100%"}
{"Structure (SMILES)": "COc1cc(Cl)c(C(=O)N[C@@H](CN[C@H]2CC[C@@H](N)CC2)Cc2ccc(C#N)cc2)cc1-c1ccc(CN[C@H](C)c2ccc(C)cc2)o1", "assay": "enzyme activity, inhibitor", "conditions": "1 µM", "endpoint": "remaining activity", "result": "92%"}
{"Structure (SMILES)": "CO[C@H]1CC[C@H](CNc2ccc(S(=O)(=O)NC(=O)c3ccc(N4CCN(CC5=C(c6ccc(Cl)cc6)CC(C)(C)CC5)CC4)cc3Oc3cnc4[nH]ccc4c3)cc2[N+](=O)[O-])CC1", "assay": "cell-free assay, competition with immobilised ligand", "conditions": "1 µM", "endpoint": "remaining binding", "result": "92%"}
{"Structure (SMILES)": "Cc1ccc(Nc2nccc(N(C)c3ccc4c(C)n(C)nc4c3)n2)cc1S(N)(=O)=O", "assay": "cell-free assay", "conditions": "10 µM", "endpoint": "inhibition", "result": "-4%"}
{"Structure (SMILES)": "Cc1ccc(C(=O)NCc2ccsc2)cc1C#Cc1cn(C(C)C)c2ncnc(N)c12", "assay": "enzyme activity, inhibitor", "conditions": "1 µM", "endpoint": "activity vs control", "result": "80%"}
{"Structure (SMILES)": "CCc1ccccc1C(=O)Nc1n[nH]c2c(C)c(F)c(C3C(C#N)=C(C)N(C)C(C)=C3C#N)cc12", "assay": "cell-free assay, competition with immobilised ligand", "conditions": "1 µM", "endpoint": "remaining binding", "result": "100%"}
{"Structure (SMILES)": "O=C1NC(=O)c2cc(Nc3ccc(F)cc3)c(Nc3ccc(F)cc3)cc21", "assay": "cell-free assay", "conditions": "0.5 µM", "endpoint": "remaining signal", "result": "100%"}
{"Structure (SMILES)": "CNCc1ccccc1-c1csc([C@@H](C)Nc2nc(C)nc3cc(OC)c(OC)cc23)c1", "assay": "cell-free assay, competition with immobilised ligand", "conditions": "1 µM", "endpoint": "remaining binding", "result": "100%"}
{"Structure (SMILES)": "O=C(Nc1cnn(-c2csc(C(=O)NC3COC3)c2)c1)Nc1ccccc1Cl", "assay": "enzyme activity, inhibitor", "conditions": "5 µM", "endpoint": "remaining activity", "result": "108%"}
{"Structure (SMILES)": "Cc1[nH]c(/C=C2\\C(=O)Nc3ccc(F)cc32)c(C)c1C(=O)N[C@H]1CCN(C(=O)N(C)C)C1", "assay": "enzyme activity, inhibitor", "conditions": "1 µM", "endpoint": "remaining activity", "result": "96%"}
